This is a sample that favours compounds with a hit; in the whole collection about 1.4% have one here.
JMJD2C inh: human JMJD2C demethylase inhibition | GST-JMJD2C(1-420) H3K9me3 demethylation, DELFIA europium | inhibition, % at 2.35 µM | 330,000 compounds, 0.069% hits | AID 2099;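 active = more than half of a compound's replicate wells show inhibition beyond 50%, single wells judged on their own value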;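 note: signal counts dimethyl H3K9 product captured on neutravidin plate; 0% = median of DMSO wells and 100% = 0.3 times that DMSO median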
Target sequence (Q9H3R0 1-420 limits assumed): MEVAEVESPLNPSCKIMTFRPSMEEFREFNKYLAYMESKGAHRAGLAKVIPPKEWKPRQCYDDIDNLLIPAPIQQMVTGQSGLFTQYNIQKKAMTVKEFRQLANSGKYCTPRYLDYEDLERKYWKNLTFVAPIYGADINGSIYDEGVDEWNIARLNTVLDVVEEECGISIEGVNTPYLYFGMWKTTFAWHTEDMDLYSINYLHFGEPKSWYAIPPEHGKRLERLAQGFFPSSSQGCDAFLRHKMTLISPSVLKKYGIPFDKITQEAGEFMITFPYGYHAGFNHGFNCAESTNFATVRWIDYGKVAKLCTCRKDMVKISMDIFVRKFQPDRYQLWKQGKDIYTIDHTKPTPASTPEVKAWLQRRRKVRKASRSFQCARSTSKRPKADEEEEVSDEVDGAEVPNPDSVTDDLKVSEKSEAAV
SUMO Mot1 rescue: SUMOylation pathway inhibition by Mot1-301 growth rescue; growth rescue, % at 18.8 µM; 320,000 compounds, 1% hits; S. cerevisiae Mot1-301 growth rescue, ATP luminescence, 38.5C; percent above DMSO median, 100 means doubled; AID 2716;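 active = every valid replicate shows activation above 250% relative to neutral control wells; inactive = the rest, any valid replicate at or below 250%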;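 note: OY570 slx delta 5 strain wells were the positive control but not used for scaling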
HIF act: HIF pathway transcriptional activation; 300,000 compounds, 0.32% hits; activation, % at 7.5 µM (by protocol); AID 1910; U2OS HRE-luciferase reporter, luminescence; normalized: DMSO 0%, desferrioxamine 100%;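 active = mean activation of at least 10% of the iron chelator positive control signal, with at least half of replicates also reaching 10%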
T cell HTS: modulates CD8 T cell binding to vesicles; 2C CD8+ T cell-vesicle binding, flow cytometry; hits give low values; response (vesicle binding), % at 7 µM; 330,000 compounds, 0.068% hits; AID 2052;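 active = response, share of CD8 T cells binding vesicles, and their 90th percentile fluorescence all below set limits, cut at about 80% in these data, passing the limit was not always enough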;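 note: values below 100% mean blocked vesicle binding to the CD8+ T cells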
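System: murine 2C transgenic CD8+ T lymphocytes; also added: QL9-loaded Drosophila micro-vesicles; times: binding 1.5 h at 37 °C; measured by: flow cytometry, PE anti-B7-1 (FL2) versus Alexa647 anti-CD8 (FL8), PFA-fixed; control set: Peptide-free naked vesicles (low) and QL9 vesicles with 0.7% DMSO vehicle (high)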
Active calls of the source: *; i = inactive; . = no result given; + = active, no number; ! = a repeat was not active.

SMILES | JMJD2C inh | SUMO Mot1 rescue | HIF act | T cell HTS
COc1ccccc1[C@]1(C)ON(c2ccccc2C(F)(F)F)C1=O | 6 | 296* | . | 484
Oc1c(CN2CCCCC2)cc(COCc2ccccc2)c2cccnc12 | -4 | -6 | 132* | 364
COc1ccc(CC(NC(C)=O)C(=O)NC2CCN(C(=O)c3cccc(Cl)c3)CC2)cc1OC (centres undefined) | -18 | . | 127* | .
CCN(CC)CCCN(Cc1cc2cc3c(cc2[nH]c1=O)OCO3)C(=S)NCCCN(C)C | 7 | 880* | 1 | 495
CCOc1ccc(NC(=O)CC2C(=O)Nc3ccccc3N2C(=O)c2ccccc2)cc1 (centres undefined) | -24 | 1 | 26* | 214
CCN1C(=O)[C@H]2[C@@H](c3ccc(-c4ccc(OC)cc4)cc3)N3CCCC[C@@]3(C(=O)OC)[C@H]2C1=O | 1 | 788* | 0 | 368
O=C(CC1SC(=NCc2ccccc2)NC1=O)Nc1ccccc1 (centres undefined) | -6 | + | 0 | 307
CCOc1ccc(C(=O)N[C@H](C(=O)Nc2ccc(S(=O)(=O)Nc3nccs3)cc2)C(C)C)cc1 | 0 | 19 | . | 622
c1ccc2c(c1)nc(N1CCCCC1)c1ccccc12 | 5 | 57 | 0 | i
C/C(=N\Nc1nc2ccccc2[nH]1)c1ccccn1 | 6 | -24 | 179* | 181
CCOc1ccc(CN(C(=O)c2cc(=O)c3cc(C)cc(C)c3o2)C2CCS(=O)(=O)C2)cc1 (centres undefined) | 1 | 5 | -1 | 843
COc1ccc(C(=O)NC2CC2)cc1OC1CCN(Cc2ccc(NC(C)=O)cc2)CC1 | -14 | . | -1 | .
OC(COc1ccc2ccccc2c1Br)Cn1cnc(-c2ccccc2)c1 (centres undefined) | 61* | . | 0 | 369
CC(C(=O)Nc1ccccc1-c1ccccc1)N1CCN(C(=O)c2ccccc2)CC1 (centres undefined) | 11 | 439 | 34* | 180
O=C(N/N=C/c1sc2ccccc2c1O)c1ccccc1 | 8 | -7 | 5 | 120
CC(C(=O)NCC1CCCO1)n1cc([N+](=O)[O-])cn1 (centres undefined) | 9 | 275 | 0 | 364
COc1cc2c(cc1OC)C(C(=O)Nc1ccc(F)c(Cl)c1)CC(=O)N2 (centres undefined) | -19 | -6 | 0 | 731
Cc1cccnc1Nc1nc(-c2ccccc2)cs1 | 7 | -1 | 2 | 248
O=C(O)c1cc(O)c2c(c1)[C@@H]([C@H]1c3cc(C(=O)O)cc(O)c3C(=O)c3c(O[C@@H]4O[C@H](CO)[C@@H](O)[C@H](O)[C@H]4O)cccc31)c1cccc(O[C@@H]3O[C@H](CO)[C@@H](O)[C@H](O)[C@H]3O)c1C2=O | 91* | 35 | . | 267
CCC(=O)Oc1ccc(C(=O)Nc2cccc(C(=O)NCC(C)C)c2)cc1 | -6 | + | 2 | 221
COc1ccc(-n2nnnc2S(=O)(=O)Cc2ccc(C(=O)O)cc2)cc1 | 2 | -9 | -1 | 681
CC1CCCCN1C(=O)N[C@@H](Cc1ccccc1)C(=O)O (some centres undefined) | -22 | 24 | 0 | 309
CC(C)N(C(=O)Cn1c(SCC(=O)NCc2ccc3c(c2)OCO3)nc2ccccc21)C(C)C | -12 | 307* | 0 | 248
Cc1cc(C)n(/N=C/c2c[nH]c3ccccc23)c(=O)c1C#N | -16 | 296* | 0 | 556
COc1ccccc1N(CC(=O)NC1CCCCC1)S(C)(=O)=O | 3 | 6 | 94* | 390
SMILES | JMJD2C inh | SUMO Mot1 rescue | HIF act | T cell HTS
CC(C)N(Cc1cc2ccccc2[nH]c1=O)C(=O)c1cccnc1 | 7 | 8 | 0 | 476
COc1ccc(N=C2C(=O)N3CCCc4cccc2c43)cc1 | 29 | -9 | 392* | 252
O=C(CNC(=O)C1CCCCC1)NCCCO | 19 | -10 | 0 | 503
Cc1ccc(C)c(S(=O)(=O)N2CCN(Cc3ccc(O)c4ncccc34)CC2)c1 | -9 | -18 | 29* | 122
O=C1NC[C@H](c2ccccc2)N(CC2CCCCC2)C1=O | 3 | -12 | -1 | 267
COC(=O)Cc1ccc(NC(=S)N2CCN(c3ccc(F)cc3)CC2)cc1 | -3 | 2 | 0 | 136
CCCc1cc(=O)[nH]c(SCC(=O)Nc2cc(S(=O)(=O)N(CC)c3ccccc3)ccc2Cl)n1 | 31 | 3 | . | 295
CCC(C)(C)c1ccc(OCCCC[n+]2ccccc2)c(C(C)(C)CC)c1 | -23 | 290* | 0 | 149
CCOC(=O)C(C)Oc1ccsc1C(=O)OC (centres undefined) | 51* | 32 | 0 | 342
N#Cc1ccc(N=c2ssnc2Cl)cc1 | 58*! | 303*! | 1 | i
O=C(Cc1ccc(Br)cc1)NC1CCN(Cc2ccccc2)CC1 | -10 | 283* | 0 | 161
Cc1ccc[n+](CC(=O)Nc2cc(C(F)(F)F)ccc2N2CCOCC2)c1 | -3 | 303 | 0 | 179
COc1ccc(-n2c(C)cc(C(=O)CCl)c2C)cc1 | -8 | -27 | 16* | 531
CCOc1ccc(C(C)(C)C)cc1S(=O)(=O)n1nc(C)cc1C | 1 | 56 | 0 | i
O=C(CN1CCCCC1)N1CCCc2ccccc21 | 7 | 0 | 90* | 289
CC(Sc1nc(N)cc(=O)[nH]1)C(=O)NC1CCCCC1 (centres undefined) | . | + | . | 216
Cc1ncc(CO)c(/C=N/NC(=O)c2cc3c(s2)CCCC3)c1O | 2 | -1 | 22* | 448
OCCNC(=S)c1ccccc1 | -6 | 14 | 0 | 996
CNC(=S)NC1(C)CCS(=O)(=O)C1 (centres undefined) | -21 | -9 | -1 | 159
CN(C)c1ccc(CNC(=O)CCS(=O)(=O)c2ccc3c(c2)oc(=O)n3C)cc1 | -13 | 13 | 33* | 322
O=C(Cn1ccc(NC(=O)OCc2ccccc2)nc1=O)NCc1nc2ccccc2[nH]1 | 2 | -6 | . | 238
CN(CC(=O)Nc1cccc(F)c1)CC(=O)Nc1cccc(S(=O)(=O)N2CCCCCC2)c1 | -15 | 5 | 0 | 433
C=CCNC(=S)NNC(=O)c1cc(-c2cccnc2)nc2ccccc12 | -1 | -32 | 0 | 593
CCOC(=O)c1ccccc1NC(=O)COC(=O)C1=COCCO1 | -9 | 286* | 2 | 159
CC1=C(C(=O)OC2CCCCC2)C(c2ccc(N(C)C)cc2)NC(=O)N1 (centres undefined) | -5 | -4 | -1 | 516
C/C(=N\NC(=O)Cc1ccc(Cl)cc1)c1ccccc1O | -4 | 18 | 0 | 259
O=C(N/N=C/c1cc(Br)ccc1O)c1ccccc1Cl | 6 | -23 | 26* | 0
Cn1c(=O)cc(C(=O)N/N=C/c2ccc(F)cc2)[nH]c1=O | 4 | 7 | 12* | 387
COc1ccc(OCC(O)CNC(=O)Nc2cccc3ccccc23)cc1 (centres undefined) | 16 | -12 | 0 | 245
O=C1c2ccccc2C(=O)N1CCSc1nc2ccccc2c(=O)n1CCCN1CCOCC1 | 10 | -33 | 0 | 188

From PubChem BioAssay
